# Compound activity: PubChem BioAssay, The Scripps Research Institute Molecular Screening Center
# Shown are actives, neighbours in structure and some others; about 1.6% of the full set was active somewhere.
# TDP2 absorb – TDP2 (human) inhibition, absorbance primary screen; O95551; recombinant TDP2, T5PNP hydrolysis, p-nitrophenol absorbance 415 nm; inhibition, % at 12.8 µM; 370,000 tested, 0.34% active;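 active = inhibition above the mean of all tested compounds plus 3 SD, set per campaign, cut at about 25% in these data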;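 also: 0% = DMSO with enzyme and 100% = buffer with substrate but no TDP2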
# Target sequence (O95551 whole entry, looked up): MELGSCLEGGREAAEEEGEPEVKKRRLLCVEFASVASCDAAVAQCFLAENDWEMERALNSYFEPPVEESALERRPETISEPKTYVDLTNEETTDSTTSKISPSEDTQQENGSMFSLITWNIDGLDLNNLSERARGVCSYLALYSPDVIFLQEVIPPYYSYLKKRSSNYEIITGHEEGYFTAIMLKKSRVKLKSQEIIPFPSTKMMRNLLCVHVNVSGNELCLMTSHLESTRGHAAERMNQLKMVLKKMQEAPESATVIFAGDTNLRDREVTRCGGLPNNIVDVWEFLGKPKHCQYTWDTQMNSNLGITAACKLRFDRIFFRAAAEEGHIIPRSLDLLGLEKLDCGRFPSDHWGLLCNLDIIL
#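 Read-out basis: percent inhibition. System: recombinant human TDP2. Buffer or medium: Mg2+-containing Tris-HCl buffer, pH 7.5. Repeats: single replicate. Timing: reaction 2 h, 37 °C. Benchmarks: high control without enzyme, low control DMSO plus TDP2. Probe or stimulus: 5 mM T5PNP. Doses: 12.8 µM only. Measured by: epi absorbance of p-nitrophenol freed from T5PNP by hydrolysis.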
# MBD2 DNA inh – blocks human MBD2 binding to methylated DNA | Q9UBB5 | TR-FRET, MBD2 binding to methylated oligonucleotide | inhibition, % at 4.4 µM | 370,000 tested, 0.31% active | AID 686964; in the data active = inhibition above about 13%
# UHRF1 MBD2 ctr – blocks human UHRF1 binding to methylated DNA | Q96T88 | UHRF1 binding to methylated oligo, TR-FRET | inhibition, % at 4.4 µM | 370,000 tested, 0.75% active | AID 687016;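 also: UHRF1 SRA domain binding a hemimethylated CpG hairpin DNA probe; 0% = median of test compound wells and 100% = reference inhibitor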
# LEDGF integ inh – blocks HIV-1 LEDGF/p75-dependent DNA integration; inhibition, % at 3.7 µM; TR-FRET IN-LEDGF/p75 DNA integration, Eu/Cy5; 370,000 tested, 0.64% active;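 active = inhibition above the screen-wide mean plus 3 SD, cut at about 13% in these data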;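 also: signal is the Cy5 over europium emission ratio at 671 and 618 nm; 0% = plate median of compound wells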
# UHRF1 ctr MBD2 – counter-screen for MBD2 inhibitors: human UHRF1 methylated DNA binding inhibitors; UHRF1 binding to methylated oligonucleotide, TR-FRET; AID 720530; shares compounds with MBD2 DNA inh; inhibition, % at 4.4 µM; 1,000 tested, 25% active;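 also: UHRF1 SRA domain binding a labeled hemimethylated CpG hairpin DNA; 0% = vehicle only and 100% = reference inhibitor with vehicle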
# MBD2 DBD conf – confirmation of human MBD2-DBD methylated oligonucleotide binding inhibitors; TR-FRET MBD2-DBD binding to methylated oligonucleotide; shares compounds with MBD2 DNA inh; 1,000 tested, 26% active; AID 720531; inhibition, % at 4.4 µM; in the data active = inhibition above about 14%
# TDP2 confirm – human TDP2 inhibition, confirmation; recombinant human TDP2, absorbance read-out; inhibition, % at 12.8 µM; 1,100 tested, 22% active; shares compounds with TDP2 absorb; in the data active = inhibition above about 25%;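 also: 0% = vehicle with enzyme and 100% = no enzyme buffer only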
# IN multimer act – activates HIV-1 integrase multimerization in LEDGF counter-screen; TR-FRET HIV-1 integrase multimerization, biochemical; activation, % at 7.7 µM; AID 1053131; shares compounds with LEDGF integ inh; 2,000 tested, 17% active; in the data active = activation above about 8.9%
# TR-FRET interf – TR-FRET optical interference, LEDGF/p75 integration counter-screen; shares compounds with LEDGF integ inh; TR-FRET optical interference counterscreen, HIV-1 IN multimerization; inhibition, % at 7.7 µM; 2,000 tested, under 10 active;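 active = inhibition above the mean over all tested compounds plus 3 SD, which no compound reached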;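 also: 0% = integrase with antibodies and DMSO and 100% = antibodies without integrase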
# LEDGF integ conf – confirmation of HIV-1 LEDGF/p75-dependent integration inhibitors; shares compounds with LEDGF integ inh; TR-FRET LEDGF/p75-dependent HIV-1 integration, biochemical; inhibition, % at 3.7 µM; 2,000 tested, 36% active; in the data active = inhibition above about 14%
# * marks the source's active call; other numbers are inactive results; . = no result shown; ! = not active in a repeat. Rule as the data show it, unless noted: active = inhibition above about 21%; inactive = the rest.
SMILES,TDP2 absorb,MBD2 DNA inh,UHRF1 MBD2 ctr,LEDGF integ inh,UHRF1 ctr MBD2,MBD2 DBD conf,IN multimer act,TR-FRET interf,LEDGF integ conf,others
CCN1CCN(CC(=O)Nc2cc3c(cc2C(C)=O)OCO3)CC1,26*,1,3,3,.,.,.,.,.,TDP2 confirm=12
CCOc1ncccc1C(=O)Nc1ccc(-c2ccc3nnc(C)n3n2)cc1,15,5,-2,1,.,.,.,.,.,
COc1ccc(/C=N/NC(=O)c2cccs2)c2ccccc12,-19,2,1,-3,.,.,.,.,.,
CCOC(=O)C1=C(C)NC(=O)NC1c1c(C)nn(-c2ccccc2)c1Cl (stereo not given),5,10,13,1,.,.,.,.,.,
Cc1noc(C)c1C(=O)OCC(=O)Nc1ccccc1Oc1ccccc1,-24,-2,4,1,.,.,.,.,.,
CC(=O)c1ccc(N(C(=O)CNC(=O)c2ccco2)C(C(=O)NC2CCCC2)c2ccc(C)o2)cc1 (stereo not given),-2,-1,-1,-2,.,.,.,.,.,
c1ccc2c(C(c3nnnn3-c3ccc4c(c3)OCCO4)N3CCCC3)ccnc2c1 (stereo not given),2,-4,-6,-1,.,.,.,.,.,
C[C@H]1c2cccc(O)c2C(O)=C2C(=O)[C@]3(O)C(O)=C(C(N)=O)C(=O)[C@@H](N(C)C)C3[C@@H](O)C21 (stereo not given in full),-12,3,-3,12,.,.,.,.,.,
CCCOc1ccc(/C=c2\sc3nc(-c4ccco4)nn3c2=O)cc1OCC,3,31*,31*,13*,10,3,-2,9,8,
COCCNC(=O)C1(C)CCCN(C(=O)c2cccnc2SC)C1 (stereo not given),1,-1,5,1,.,.,.,.,.,
C=C1c2cccc(O)c2C(=O)C2C(=O)[C@]3(O)C(=O)C(C(N)=O)C(=O)[C@@H](N(C)C)[C@@H]3[C@@H](O)[C@H]12 (stereo not given in full),23,90*,96*,86*,11,7,37*,-131,52*,
Oc1[nH]c2ccccc2c1N=Nc1nc2ccccc2s1,-14,-5,2,5,.,.,.,.,.,
O=C(Nc1cc2c(oc1=O)CCCC2=O)c1ccc(Cl)cc1,10,16*,41*,17*,29*,16*,7,-26,22*,
O=C1CCc2cc(S(=O)(=O)NC(Cc3ccccc3)C(=O)N3CCN(c4ccccn4)CC3)ccc2N1 (stereo not given),-3,0,-1,-6,.,.,.,.,.,
COc1ccccc1NS(=O)(=O)c1ccc(Cl)c(NC(=O)c2sc3cc(Cl)ccc3c2Cl)c1,5,2,0,-2,.,.,.,.,.,
Cn1c(-c2ccccc2)cc(=O)n1-c1ccccc1,8,62*,-1,-1,6,4,.,.,.,
Cc1ccc(/C=C/C(=O)NCc2ccco2)o1,14,14*,54*,37*,48*,17*,13*,-66,60*,
CC(=O)C1=C(O)C(=O)N(c2ccc(O)cc2)C1c1ccccc1 (stereo not given),8,22*,-2,-8,6,1,.,.,.,
CC(C)c1cccc(C(C)C)c1NC(=O)CN(C)C1CCS(=O)(=O)C1 (stereo not given),-1,-1,5,3,.,.,.,.,.,
O=C1C=C(Nc2ccccc2O)c2ccccc2C1=O,61*,-29,-8,28*,.,.,19*,-66,37*,TDP2 confirm=54*
Cc1ccc(-n2nc3c(=O)n(CCCC(=O)NCc4ccccc4C)nc(C)c3c2C)cc1,-20,1,-1,2,.,.,.,.,.,
COc1ccc(/C=C2/C(=O)N(c3ccccc3)N=C2C)cc1Br,70*,15*,14,1,6,1,.,.,.,TDP2 confirm=27*
C=CCNC(=O)CC(=O)N/N=C/c1ccccc1F,-3,-1,5,2,.,.,.,.,.,
CNC(=S)N1CCN(c2nc3ccccc3s2)CC1,1,-4,2,5,.,.,.,.,.,
COc1ccccc1N1CCN(C2CCCN(C(=O)c3snnc3C)C2)CC1 (stereo not given),9,0,1,-1,.,.,.,.,.,
SMILES,TDP2 absorb,MBD2 DNA inh,UHRF1 MBD2 ctr,LEDGF integ inh,UHRF1 ctr MBD2,MBD2 DBD conf,IN multimer act,TR-FRET interf,LEDGF integ conf,others
Cc1ccc(NC(=O)c2cc(-c3ccc(C)c(C)c3O)n[nH]2)cc1C,8,0,0,-2,.,.,.,.,.,
O=C1NC(=S)S/C1=C\C=C\c1ccc([N+](=O)[O-])o1,30*,74*,94*,81*,90*,47*,.,.,.,TDP2 confirm=1
Cc1cccc(N=C2NC(=O)/C(=C/C=C/c3ccco3)S2)c1C,14,17*,48*,49*,21*,9,9.7*,-35,63*,
O=C1c2c(O)ccc(O)c2C(=O)c2c(NCCNCCO)ccc(NCCNCCO)c21,6,110*,96*,49*,94*,106*,24*,-85,38*!,
Cc1cc(C(=O)N2CCOCC2)c(C)o1,-16,15*,22*,2,8,3,.,.,.,
CC(C)(C)NC(=O)NC(=O)CSc1nnc(COc2ccccc2Cl)o1,-14,21*,31*,3,10,3,.,.,.,
c1coc(-c2nc(-c3ccco3)c(-c3ccco3)nc2-c2ccco2)c1,50*,67*,95*,90*,42*,20*,8,-30,82*,TDP2 confirm=3
CCOC(=O)c1c2c(n(C)c1C)C(=O)C(=O)c1ccc(Br)cc1-2,-3,5,0,7,.,.,.,.,.,
C=CCOc1ccc(CNCC2CCCO2)cc1 (stereo not given),9,22*,39*,13,7,1,.,.,.,
CCOC(=O)C(C)N1C(=O)S/C(=C\c2ccc(-c3ccccc3C(=O)O)o2)C1=O (stereo not given),-6,31*,55*,18*,49*,16*,6,-20,18*,
COc1cc(OC)cc(-c2oc3cccnc3c2C#CCCO)c1,4,21*,2,1,2,0,.,.,.,
CC(=O)Oc1cccc(/C=c2\sc3nc(-c4ccco4)nn3c2=O)c1,1,-7,3,1,.,.,.,.,.,
